This is an account of results in ChEMBL document CHEMBL1158473, “Aromatic 2-(thio)ureidocarboxylic acids as a new family of modulators of multidrug resistance-associated protein 1: synthesis, biological evaluation, and structure-activity relationships” (J Med Chem, 2009).

Molecules are shown by their SMILES. Active and inactive are the calls of the source. No cut-off for these calls is given here. Bounds are passed on as bounds.

Data set [1] has as its target T1, BCRP (ABCG2) (Homo sapiens, UniProt Q9UNQ0).
T1 sequence (Q9UNQ0 whole entry): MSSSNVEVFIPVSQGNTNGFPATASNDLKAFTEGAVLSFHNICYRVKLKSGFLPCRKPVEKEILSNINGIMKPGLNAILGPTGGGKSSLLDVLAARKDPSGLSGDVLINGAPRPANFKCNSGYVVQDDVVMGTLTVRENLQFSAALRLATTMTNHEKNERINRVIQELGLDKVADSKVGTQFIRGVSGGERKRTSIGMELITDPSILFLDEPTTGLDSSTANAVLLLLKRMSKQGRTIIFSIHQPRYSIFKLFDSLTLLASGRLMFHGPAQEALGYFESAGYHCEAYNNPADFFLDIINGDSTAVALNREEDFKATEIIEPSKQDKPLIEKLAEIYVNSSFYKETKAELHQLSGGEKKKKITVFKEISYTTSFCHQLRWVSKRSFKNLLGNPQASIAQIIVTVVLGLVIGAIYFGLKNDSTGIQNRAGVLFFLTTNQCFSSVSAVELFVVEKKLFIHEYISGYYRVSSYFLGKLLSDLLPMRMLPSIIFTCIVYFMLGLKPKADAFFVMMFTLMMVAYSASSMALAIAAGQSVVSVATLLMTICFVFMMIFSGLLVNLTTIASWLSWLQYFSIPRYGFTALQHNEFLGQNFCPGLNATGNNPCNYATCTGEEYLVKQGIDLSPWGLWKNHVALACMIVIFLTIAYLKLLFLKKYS
As to the kind of experiment: Inhibition of BCRP expressed in human MCF7 MX cells at 31.6 uM by Hoechst 33342 staining relative to 10 uM XR9577. It is filed as cell-based. The settings on record: MCF7 MX cells expressing BCRP, probe Hoechst 33342. In a few lines: (§1)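 MCF-7 MX cells, with parental MCF-7 alongside, in RPMI 1640 plus 10% FCS. Cells washed in Krebs-HEPES, about 20000 per well, preincubated with compound 30 min at 37 °C, 5% CO2. Hoechst 33342 added and fluorescence (ex 355/em 460 nm) read every 120 s up to 2400 s at 37 °C. Background-subtracted slopes were fitted; XR9577 10 μM served as positive control.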

Data set [2] has as its system 2008. As to the kind of experiment: Cytotoxicity against human 2008 cells after 72 hrs by MTT assay. As to conditions: Homo sapiens, 2008, 72 h. Background: Formazan colour is commonly taken as a measure of viable cells.
The target in data set [3] is T2, Broad substrate specificity ATP-binding cassette transporter ABCG2 (Homo sapiens, UniProt Q9UNQ0).
T2 sequence (Q9UNQ0 whole entry): T1 sequence (Q9UNQ0 whole entry)
The data set can be described thus: Inhibition of BCRP expressed in MCF7 MX cells by Hoechst 33342 staining. The data set is classed as cell-based. In a few lines:
as §1

In data set [4] the target is T3, Multidrug resistance-associated protein 1 (Homo sapiens, UniProt P33527). The data set can be described thus: Inhibition of MRP1 expressed in multidrug resistant human 2008 cells assessed as calcein AM accumulation by fluorescence assay in presence of p-gp and BCRP inhibitor XR9577. It is filed as cell-based. An outline of the steps:
(§2)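 Transfected 2008 MRP1 cells run beside 2008 WT cells, 21000 cells per well in Krebs-HEPES buffer. Cobalt sulfate was added to quench extracellular calcein, plus XR9577 to block P-gp. After 30 min preincubation with compound, calcein AM (final 0.5 μM) was added and fluorescence followed 30 min. Slopes were normalized and fitted by a four-parameter logistic; indomethacin (0.316–178 μM) was included.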

Data set [5] has as its target T3, Multidrug resistance-associated protein 1. The data set can be described thus: Inhibition of MRP1-mediated calcein AM transport expressed in multidrug resistant human 2008 cells assessed as calcein AM accumulation at 100 uM by fluorescence assay in presence of p-gp and BCRP inhibitor XR9577. The settings on record: human, 2008, 100 µM. It is filed as cell-based.

The test system of data set [6] is 2008. The data set can be described thus: Potentiation of daunorubicin-induced cytotoxic activity against MRP1-expressing human 2008 cells at 31.6 uM after 72 hrs by MTT assay. The data set is classed as functional, cell-based. An outline of the steps: (§3)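 2008 MRP1 cells given a fixed 31.6 μM modulator together with vinblastine or daunorubicin at 0.1 nM–100 μM. Cytostatic alone was tested on 2008 MRP1 and WT cells as control; indomethacin 31.6 μM served as positive control. After 72 h, viability was read by MTT.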

Data set [7] has as its system 2008. The data set can be described thus: Potentiation of vinblastine-induced cytotoxic activity against MRP1-expressing human 2008 cells at 31.6 uM after 72 hrs by MTT assay. The data set is classed as functional, cell-based. An outline of the steps: as §3
The test system of data set [8] is A2780 ADR. The data set can be described thus: Inhibition of P-gp expressed in human A2780/ADR cells assessed as calcein AM accumulation a 31.6 uM by fluorescence assay. It is filed as cell-based. In a few lines:
(§4)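 P-gp-overexpressing A2780/ADR cells, with wild-type A2780 alongside. Calcein AM accumulation run as in the MRP1 assay (30 min preincubation, final 0.5 μM calcein AM, 30 min reading) but without cobalt or XR9577. XR9577 10 μM served as positive control.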

For data set [9], the system named is A2780 ADR. The data set can be described thus: Inhibition of P-gp expressed in human A2780/ADR cells assessed as calcein AM accumulation a 100 uM by fluorescence assay. It is filed as cell-based. In a few lines: as §4
Data set [10] concerns the target T3, Multidrug resistance-associated protein 1. As to the kind of experiment: Inhibition of MRP1. An outline of the steps:
as §2

Data set [11] concerns 2008. As to the kind of experiment: Cytotoxicity against human 2008 cells after 24 hrs by MTT assay. The data set is classed as cell-based. As to conditions: Homo sapiens, 2008, 24 h.

T3 sequence (P33527 whole entry): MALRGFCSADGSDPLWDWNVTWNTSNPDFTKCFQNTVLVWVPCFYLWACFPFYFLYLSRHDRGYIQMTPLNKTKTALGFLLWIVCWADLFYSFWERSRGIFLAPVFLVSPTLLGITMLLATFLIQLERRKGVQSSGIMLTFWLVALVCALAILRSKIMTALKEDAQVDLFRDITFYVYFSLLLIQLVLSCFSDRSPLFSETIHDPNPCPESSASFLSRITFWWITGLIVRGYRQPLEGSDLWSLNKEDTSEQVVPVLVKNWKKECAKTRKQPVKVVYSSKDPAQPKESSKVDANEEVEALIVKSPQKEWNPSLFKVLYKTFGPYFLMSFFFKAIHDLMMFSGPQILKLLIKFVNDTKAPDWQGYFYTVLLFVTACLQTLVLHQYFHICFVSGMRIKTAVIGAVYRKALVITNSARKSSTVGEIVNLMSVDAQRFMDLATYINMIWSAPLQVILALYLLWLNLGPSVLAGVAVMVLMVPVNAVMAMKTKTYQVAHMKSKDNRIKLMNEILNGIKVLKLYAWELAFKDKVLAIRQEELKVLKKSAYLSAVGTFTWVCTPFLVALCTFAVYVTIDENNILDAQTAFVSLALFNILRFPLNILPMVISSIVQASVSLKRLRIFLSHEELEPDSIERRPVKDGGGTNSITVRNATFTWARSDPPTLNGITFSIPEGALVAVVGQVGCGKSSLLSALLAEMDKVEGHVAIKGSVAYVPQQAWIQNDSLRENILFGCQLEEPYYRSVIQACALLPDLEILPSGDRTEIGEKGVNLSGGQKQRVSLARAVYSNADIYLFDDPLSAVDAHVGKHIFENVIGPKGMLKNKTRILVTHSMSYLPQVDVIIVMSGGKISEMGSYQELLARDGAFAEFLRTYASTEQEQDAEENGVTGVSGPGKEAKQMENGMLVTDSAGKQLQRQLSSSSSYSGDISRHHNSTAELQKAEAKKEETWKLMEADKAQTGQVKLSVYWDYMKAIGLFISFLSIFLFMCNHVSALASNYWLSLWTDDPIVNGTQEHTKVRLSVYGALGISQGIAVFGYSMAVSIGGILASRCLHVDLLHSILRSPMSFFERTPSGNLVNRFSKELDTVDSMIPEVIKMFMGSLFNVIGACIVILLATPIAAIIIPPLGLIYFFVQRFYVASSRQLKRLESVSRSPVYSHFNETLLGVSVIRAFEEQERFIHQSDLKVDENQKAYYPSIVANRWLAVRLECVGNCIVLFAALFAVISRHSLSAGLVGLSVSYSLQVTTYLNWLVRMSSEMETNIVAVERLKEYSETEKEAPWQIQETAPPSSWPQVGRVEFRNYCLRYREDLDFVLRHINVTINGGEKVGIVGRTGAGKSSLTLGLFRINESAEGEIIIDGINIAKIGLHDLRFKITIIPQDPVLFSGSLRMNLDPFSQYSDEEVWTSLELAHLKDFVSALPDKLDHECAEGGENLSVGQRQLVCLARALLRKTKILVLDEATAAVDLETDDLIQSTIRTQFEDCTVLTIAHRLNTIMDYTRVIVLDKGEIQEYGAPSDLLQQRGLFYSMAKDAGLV

In the case of `CCN(CC)C(=O)Nc1sc2c(c1C(=O)O)CCC2`, at 31.6 µM the inhibition in data set [1] was 25%. Also, the IC50 – broadly, the midpoint of a concentration-inhibition curve – in data set [2] was over 100 µM. Regarding `CN(C(=S)Nc1ccccc1C(=O)O)C1CCCCC1`, the inhibition – broadly, how much of the control response was suppressed – at 31.6 µM in data set [1] is under 20%. For the same molecule, in data set [2], the IC50 is over 100 µM.

As for `CCN(CC)C(=S)Nc1sc2c(c1C(=O)O)C(C)CCC2` (racemic), the IC50 in data set [3] is 9.1 µM; in data set [4], 4.06 µM; in data set [2] it was over 100 µM.

For the molecule `CN(CCc1ccccc1)C(=O)Nc1ccccc1C(=O)O`, in data set [5], the “inhibition (INH)” value is given as “Not Active”. On the same count and under the same terms, in the case of `Cc1ccc(NC(=O)N(C)c2ccccc2)c(C(=O)O)c1` it was “Not Active”. Take `Cc1ccc(NC(=O)N(C)C2CCCCC2)c(C(=O)O)c1`: the IC50 in data set [4] is 22.8 µM. For `CN(C(=S)Nc1sccc1C(=O)O)C1CCCCC1`, the result in [6] and in data set [7] was inactive. Also, the results for the half-inhibitory concentration (IC50) in data set [3], in data set [4] and in [2] were 10.2 µM, 4.51 µM and over 100 µM, respectively. For the molecule `Cc1ccc(NC(=O)N(C)CCc2ccccc2)c(C(=O)O)c1`, the “inhibition (INH)” value in data set [5] was “Not Active”. In the case of `O=C(O)c1ccccc1NC(=S)N1CCNCC1`, in data set [4], the IC50 was 20.7 µM. Regarding `CCN(CC)C(=S)Nc1sc2c(c1C(=O)O)CCCCC2`, testing at 31.6 µM in [1] gave an inhibition of 25%. For the same molecule, the 50% inhibitory concentration (IC50) in data set [4] is 5.97 µM; in data set [2], over 100 µM. `CCN(CC)C(=O)Nc1sc2c(c1C(=O)O)CCCC2` displayed an inhibition at 31.6 µM in data set [1] of 25%. For the same molecule, in data set [2], the IC50 is over 100 µM. The like results for `CN(C(=O)Nc1ccccc1C(=O)O)C1CCCCC1` were, in that order, 25% and over 100 µM. In the case of `CN(C(=O)Nc1ccccc1C(=O)O)c1ccccc1`, the “inhibition (INH)” value in [5] is “Not Active”. Regarding `CCN(CC)C(=S)Nc1ccccc1C(=O)O`, the 50% inhibitory concentration (IC50) in data set [4] is 21.6 µM. In the case of `O=C(O)c1c(-c2ccccc2)csc1NC(=S)N1CCOCC1`, the “inhibition (INH)” value in data set [5] was “Not Active”. In data set [1], `CCN(CC)C(=S)Nc1sccc1C(=O)O` gave an inhibition at 31.6 µM of 25%. For the same molecule, the half-maximal inhibitory concentration (IC50) in data set [4] was 4.46 µM; in [2], over 100 µM. Regarding `CCN(CC)C(=S)Nc1sc(-c2ccccc2)cc1C(=O)O`, the IC50 in data set [4] was 14.3 µM; in data set [2], over 100 µM. Also, the inhibition was 20% in data set [8] and 40% in data set [9]. On to `CCN(CC)C(=S)Nc1sc(C(N)=O)c(C)c1C(=O)O`, for which the IC50 in [4] is over 100 µM. Take `CCN(CC)C(=S)Nc1sc2c(c1C(=O)O)CCCC2`: testing at 31.6 µM in data set [1] gave an inhibition of 25%. Moreover, the concentration for half-maximal inhibition (IC50) is 2.71 µM in [4] and over 100 µM in data set [2]. Molecule `COc1cc(C2Oc3cc(-c4oc5cc(O)cc(O)c5c(=O)c4O)ccc3OC2CO)ccc1O` (stereo not given) [DEHYDROSILYLBIN] gave an IC50 in [10] of 1.1 µM. With `Cc1ccc(NC(=O)N2CCOCC2)c(C(=O)O)c1`, in data set [5], the “inhibition (INH)” value is “Not Active”. Consider `CCN(CC)C(=S)Nc1sc2ccccc2c1C(=O)O`, for which the outcome in [6] and in data set [7] was inactive. Further, the IC50 was 6.16 µM in [3], 0.932 µM in [4] and over 100 µM in data set [2]. For the molecule `CN(Cc1ccccc1)C(=O)Nc1ccccc1C(=O)O`, in [4], the 50% inhibitory concentration (IC50) was 42.6 µM. `CN1CCN(C(=S)Nc2sc3c(c2C(=O)O)CCCC3)CC1`: the “inhibition (INH)” value in data set [5] is “Not Active”. Take `O=C(O)c1ccccc1NC(=S)N1CCOCC1`: the “inhibition (INH)” value in [5] is on record as “Not Active”. Regarding `CN(C(=S)Nc1ccccc1C(=O)O)c1ccccc1`, in data set [4], the IC50 is 198 µM.

Turning to `CN(CCc1ccccc1)C(=S)Nc1ccccc1C(=O)O`, the IC50 in data set [4] was 24 µM.

Regarding `CN(C)C(=S)Nc1sc2c(c1C(=O)O)CCCC2`, the “inhibition (INH)” value in data set [5] was “Not Active”.

`O=C(O)c1c(NC(=S)N2CCOCC2)sc2ccccc12`: the “inhibition (INH)” value in data set [5] is on record as “Not Active”. Regarding `CCN(CC)C(=S)Nc1ccsc1C(=O)O`, in data set [1], the inhibition at 31.6 µM stood at 25%. The half-inhibitory concentration (IC50) in [4] was 4.18 µM; in data set [11], over 100 µM.

On to `CCN(CC)C(=O)Nc1ccccc1C(=O)O`, for which the IC50 in data set [4] was 26.4 µM.

Turning to `CN(C(=S)Nc1sc2ccccc2c1C(=O)O)C1CCCCC1`, in [1], the inhibition at 31.6 µM was found to be 25%. In addition, the IC50 in data set [4] was 1.23 µM; in data set [2], over 100 µM. For `O=C(O)c1ccccc1NC(=O)N1CCOCC1`, the “inhibition (INH)” value in [5] is “Not Active”. Still for that read-out and setting: in the case of `CC(C)NC(=O)Nc1sc2c(c1C(=O)O)CCCC2` it was “Not Active”.

Take `CCN(CC)C(=S)Nc1scc(C(C)C)c1C(=O)O`: the concentration for half-maximal inhibition (IC50) in data set [4] is 14.5 µM. Regarding `Cc1ccc(NC(=O)N(C)Cc2ccccc2)c(C(=O)O)c1`, the “inhibition (INH)” value in data set [5] is reported as “Not Active”. The molecule `Cc1sc(NC(=S)N(C)C2CCCCC2)c(C(=O)O)c1C` displayed an inhibition at 31.6 µM in data set [1] of 25%. Moreover, the IC50 in data set [4] is 4.19 µM; in [2], over 100 µM. For the molecule `CN(Cc1ccccc1)C(=S)Nc1ccccc1C(=O)O`, in [4], the half-maximal inhibitory concentration (IC50) is 29.1 µM. Same read-out and setting: in the case of `O=C(O)c1ccccc1NC(=S)N1CCCC1` it was 18.3 µM.

Regarding `O=C(O)c1cc(-c2ccccc2)sc1NC(=S)N1CCOCC1`, the IC50 in [4] was 27.5 µM.

As for `COC(=O)CN(C)C(=O)Nc1ccccc1C(=O)O`, the “inhibition (INH)” value in data set [5] is “Not Active”. For `Cc1cc(NC(=O)N2CCOCC2)c(C(=O)O)cc1C`, the IC50 in [4] was 43.4 µM. The same measure, in the same setting: in the case of `Cc1sc(NC(=S)N2CCOCC2)c(C(=O)O)c1C` it was 18.3 µM.

For the molecule `CCN(CC)C(=O)Nc1cc2ccccc2cc1C(=O)O`, in [2], the IC50 is over 100 µM. `O=C(O)c1c(NC(=O)N2CCOCC2)sc2c1CCCC2`: in data set [5], the “inhibition (INH)” value is “Not Active”. Same read-out and setting: in the case of `O=C(O)c1c(NC(=S)N2CCOCC2)sc2c1CCCC2` it was “Not Active”.

In the case of `CCN(CC)C(=S)Nc1sc(C)c(C)c1C(=O)O`, the IC50 in data set [4] was 20.4 µM.

`CCN(CC)C(=S)Nc1sc2c(c1C(=O)O)CCC2` yielded an inhibition at 31.6 µM in [1] of 25%. The half-inhibitory concentration (IC50) is 2.56 µM in [4] and over 100 µM in data set [2].

Consider `O=C(O)c1ccccc1NC(=O)N1CCCC1`, for which, in data set [4], the IC50 is 43.1 µM.
